Active and inactive are the calls of the source. The calls are words filed in the database; no cut-off is given here. Numbered stars: 1 amine (or outer) side, 2 acyl side, 3 side chain; on linkers, the order of the positions; unused ones are H or OH. Bridge positions count the residues as written; N and C are the ends. Square brackets hold non-standard residues; d marks the D form. Peptide text beside a SMILES is read from it. Trimesoyl = O=C(c1cc(C(=O)[*:2])cc(C(=O)[*:3])c1)[*:1]; d2Nal = N[C@H](Cc1ccc2ccccc2c1)C(=O)O; Phg = N[C@H](C(=O)O)c1ccccc1; Orn = NCCC[C@H](N)C(=O)O; Dap = NC[C@H](N)C(=O)O

In ChEMBL document CHEMBL4842360, “Discovery of a Bicyclic Peptidyl Pan-Ras Inhibitor” (J Med Chem, 2021) one finds Activity, EC50 and Drug uptake data, which are given here for one compound.

The subject of data set [1] is NCI-H358. In words: Induction of apoptosis in human NCI-H358 cells assessed as late apoptotic cells at 1 uM incubated for 24 hrs by Alexa Fluor 488 annexin V/propidium iodide staining based assay (reference value: […]). The data set is classed as functional.
Data set [2] can be described thus: Antiproliferative activity against human NCI-H1915 cells harboring HRas Q61L mutant incubated for 96 hrs by CellTiter-Glo2 assay. The data set is classed as functional, cell-based. Particulars: NCI-H1915, Lung. In outline: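 Cells plated at 5,000/well, grown overnight, then exposed to serially diluted peptide (0–40 μM) in medium with 10% FBS for 96 h at 37 °C, 5% CO2. Viability read by CellTiter-Glo 2.0 luminescence after 15 min at RT.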

Data set [3] deals with NCI-H358. In words: Induction of apoptosis in human NCI-H358 cells assessed as necrotic cells at 10 uM incubated for 24 hrs by Alexa Fluor 488 annexin V/propidium iodide staining based assay (reference value: 0.699%). The data set is classed as functional.
In data set [4] the test system is NCI-H358. Description: Induction of apoptosis in human NCI-H358 cells assessed as early apoptotic cells at 5 uM incubated for 24 hrs by Alexa Fluor 488 annexin V/propidium iodide staining based assay (reference value: 3.05%). The data set is classed as functional.
The nature of data set [5]: Drug distribution in human NCI-H358 cells assessed as accumulation in plasma membrane at 5 uM incubated for 2 hrs by live-cell confocal microscopy. The data set is classed as ADME, cell membranes. Conditions: nci-h358, 2 h. In outline: (§1)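 HeLa, H358 or A549 cells treated with 5 μM fluorescein-labeled peptide for 2 h, then imaged by live-cell confocal microscopy for intracellular fluorescence pattern.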

The nature of data set [6]: Toxicity in mouse xenografted with human A549 cells assessed as effect on body weight at 1 to 5 mg/kg, iv administered for 9 days. It is filed as organism-based. Particulars: in vivo, 216 h, dose 1-5 mg/kg, time 9 day. In outline:
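About 1.5 million A549 cells given subcutaneously to nude mice. Dosing began once tumors reached ~40 mm3, with n = 6 per group. Mice received 1 or 5 mg/kg per day or vehicle (PBS) by tail-vein injection for 9 days. Body weight was monitored alongside tumor volume and weight at harvest.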
In general terms: Xenograft models place foreign cells or tissue in a host animal.

A further data set has as its system A549. In words: Antitumor activity against human A549 cells xenografted in mouse assessed as average tumor volume at 1 mg/kg, iv administered for 9 days measured every other day (reference value: 100 mm3). Conditions: time 9 day. It is filed as functional. The method, boiled down:
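Nude mice given ~1.5 million A549 cells subcutaneously. Once tumors reached ~40 mm3, groups of n = 6 received peptide at 1 or 5 mg/kg/day or PBS vehicle by tail-vein injection for 9 days. Tumor volume was tracked, and tumors were weighed at harvest.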

A short description of data set [7]: Drug distribution in human NCI-H358 cells assessed as diffuse fluorescence throughout the entire cell volume at 5 uM incubated for 2 hrs by live-cell confocal microscopy. It is filed as ADME, cell-based. Particulars: nci-h358, 2 h. The method, boiled down:
as §1

The test system of data set [8] is NCI-H358. Description: Induction of apoptosis in human NCI-H358 cells assessed as live cells at 1 uM incubated for 24 hrs by Alexa Fluor 488 annexin V/propidium iodide staining based assay (reference value: 87%). The data set is classed as functional.
Data set [9] relates to NCI-H358. Description: Induction of apoptosis in human NCI-H358 cells assessed as late apoptotic cells at 5 uM incubated for 24 hrs by Alexa Fluor 488 annexin V/propidium iodide staining based assay (reference value: […]). The data set is classed as functional.
Data set [10] deals with NCI-H358. Description: Antitumor activity against human NCI-H358 cells xenografted in mouse assessed as reduction in ERK phosphorylation at 1 to 5 mg/kg, iv administered for 9 days measured every other day by immunohistochemical staining method. The data set is classed as functional, organism-based. Conditions: dose 1-5 mg/kg, time 9.0 day.
For a further data set, the species on record is Homo sapiens. Description: Binding affinity to glutathione-S-transferase (unknown origin). In outline:
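Fluorescein-labeled peptide (100 nM) incubated 1 h at RT with varying concentrations of control protein (BSA, GST-RBD, PNP, PTP1B or MDM2). KD derived from fluorescence polarization titration curves.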

Data set [11] is described as follows: Drug distribution in human NCI-H358 cells assessed as fluorescent puncta in cytoplasmic region at 5 uM incubated for 2 hrs by live-cell confocal microscopy. It is filed as ADME, cell-based. Particulars: nci-h358, 2 h. The method, boiled down: as §1
The test system of data set [12] is NCI-H358. Description: Antitumor activity against human NCI-H358 cells xenografted in mouse assessed as suppression of tumor growth at 5 mg/kg, iv administered for 9 days measured every other day. It is filed as functional, organism-based. Particulars: time 9.0 day. In outline: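 H358 xenograft in mice; peptide given daily at 5 mg/kg i.v. for 9 days, with tumor growth followed over that period.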

For `C[C@@H](NC(=O)[C@H](Cc1ccccc1)NC(=O)[C@@H](CCCNC(=N)N)NC(=O)[C@H](CCCN)NC(=O)[C@@H]1CNC(=O)c2cc3cc(c2)C(=O)N[C@H](Cc2ccc4ccccc4c2)C(=O)N[C@@H](CO)C(=O)N[C@@H](CC(N)=O)C(=O)N[C@H](Cc2ccc4ccccc4c2)C(=O)N[C@@H](c2ccccc2)C(=O)N[C@@H](CCCCNC3=O)C(=O)N[C@H](Cc2ccccc2)C(=O)N[C@@H](CCC(N)=O)C(=O)N[C@H](CCCNC(=N)N)C(=O)N[C@@H](CCCNC(=N)N)C(=O)N1)C(N)=O` ([d2Nal]SN[d2Nal][Phg]K[dF]Q[dR]R[Dap][Orn][dR]F[dA]-NH2; linker N-6-11 via Trimesoyl), the Activity is recorded as 8.91% in the data set with NCI-H358 [1]; 0.493% in the data set with NCI-H358 [3]; 14.7% in the data set with NCI-H358 [4]; “Non-Toxic” in data set [6]; 50 mm3 in the data set on A549; 87.7% with NCI-H358 [8]. In the data set with NCI-H358 [9], the Activity worked out at 29.1%. In addition, the EC50 – broadly, the concentration needed to bring the measured effect to its halfway point – in data set [2] is 6.8 µM. Moreover, the Drug uptake entry in data set [5], in data set [7] and in data set [11] was “Active” each time. The outcome in the data set on NCI-H358 [10] and in the data set with NCI-H358 [12] was Active. Also, the result in the data set filed under Homo sapiens was inactive.
